Published values gathered from unrelated publications.
Lines come from different studies, so protocols differ.
Target: Protein kinase C eta type (PRKCH, Homo sapiens, UniProt P24723)

SMILES | assay | conditions | remaining binding
O=C(NCC1CCOCC1)c1n[nH]cc1NC(=O)c1c(F)cccc1F | binding, competition with immobilised ligand | 1 µM | 92%
CCCOc1ccc([C@@H]2[C@@H](C(=O)O)[C@H](c3ccc4c(c3)OCO4)CN2CC(=O)Nc2c(CC)cccc2CC)cc1 | cell-free assay, competition with immobilised ligand | 1 µM | 100%
C[C@H]1CCN(c2nccc(-c3cnn4ncccc34)n2)C1 | binding | 1 µM | 93%
CCS(=O)(=O)c1cc2cc(C[C@@](O)(CC(C)(C)c3ccc(F)cc3C(N)=O)C(F)(F)F)[nH]c2cn1 | cell-free assay, competition with immobilised ligand | 1 µM | 100%
CN(CCCC(F)(F)F)c1nccc(-c2cnn3ncccc23)n1 | binding | 1 µM | 89%
Cc1cnc(Nc2ccc(C(=O)N3CCC(N4CCCC4)CC3)cc2)nc1-c1cc2ccccc2s1 | binding, competition with immobilised ligand | 1 µM | 15%
CNC(=O)Nc1ccc2c(c1)CC[C@@]21OC(=O)N(CC(=O)N(Cc2ccc(F)cc2)[C@@H](C)C(F)(F)F)C1=O | cell-free assay, competition with immobilised ligand | 1 µM | 93%
O=C(NCCCN1CCOCC1)c1ccc(Nc2nccc(-c3cc4ccccc4s3)n2)cc1 | binding, competition with immobilised ligand | 1 µM | 84%
CN(C)c1nccc(-c2cnc3ncccn23)n1 | binding | 1 µM | 100%
c1cncc(-c2cccc(Nc3nccc(NC4CCCCC4)n3)c2)c1 | binding, competition with immobilised ligand | 10 µM | 73%
COc1cc(-c2cn(C3CCc4c(F)cccc4N(CC(F)(F)F)C3=O)nn2)ccc1-n1cnc(C)c1 (stereo not shown) | cell-free assay, competition with immobilised ligand | 1 µM | 100%
FC(F)(F)Oc1cccc(-c2cnc3ccc(-c4ccncc4)nn23)c1 | cell-free assay, competition with immobilised ligand | 5 µM | 91%
F[C@@H]1CCN(c2nccc(-c3cnn4ncccc34)n2)C1 | binding | 1 µM | 100%
COc1cnc(Nc2cccc(S(N)(=O)=O)c2)nc1N1CCN(c2ccccc2)C(=O)C1 | binding, competition with immobilised ligand | 1 µM | 95%
C[C@H](c1ccnc(Nc2nc3ccc(-c4cc(N(C)C)ncn4)cc3[nH]2)c1)N1CCN(C(=O)CC(F)(F)F)CC1 | cell-free assay, competition with immobilised ligand | 0.1 µM | 84%
N[C@H]1CCN(c2nccc(-c3cnn4ncccc34)n2)C1 | binding | 1 µM | 88%
COc1cnc(Nc2cccc(S(N)(=O)=O)c2)nc1N1CCN(c2ccccc2)CC1 | binding, competition with immobilised ligand | 1 µM | 100%
O=C(NCCCN1CCOCC1)c1ccc(Nc2ncc(Cl)c(-c3ccc(Cl)s3)n2)cc1 | binding, competition with immobilised ligand | 1 µM | 100%
CN(c1nccc(-c2cnn3ncccc23)n1)C1CC1 | binding | 1 µM | 100%
CC(=O)Nc1c(C(C)=O)c(=O)n(C)c2nc(-c3ccc(Cl)cc3Cl)c(-c3ccc(Cl)cc3)cc12 | cell-free assay, competition with immobilised ligand | 1 µM | 100%
CN(C)c1ncc(F)c(-c2cnn3ncccc23)n1 | binding | 1 µM | 100%
CCN1CCN(Cc2ccc(C(=O)Nc3ccc(C)c(Oc4ccc5c(c4)CC(=O)N5)c3)cc2C(F)(F)F)CC1 | binding, competition with immobilised ligand | 1 µM | 100%
